According to ChEMBL document CHEMBL3856208, “Lupane and 18α-oleanane derivatives substituted in the position 2, their cytotoxicity and influence on cancer cells” (Eur J Med Chem, 2016):

Legend:
[1] = Cytotoxicity against human K562 cells after 72 hrs by MTS assay; format: functional, cell-based; settings: K562, 72 h
Summary of the method: (§1)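 Cells seeded at 25000–35000 cells/mL, compounds from DMSO dosed at time zero as four-fold dilutions. Exposure 72 h at 37 °C, 5% CO2, with MTS added for 1–4 h and OD read at 490 nm. Survival expressed as % of mean control OD, with IC50 from dose-response curves. Run as technical duplicates in at least three biological replicates.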

[2] = Cell cycle arrest in human CCRF-CEM cells assessed as accumulation at S phase at 23 uM after 24 hrs by propidium iodide staining-based flow cytometric method (reference value: 50.33%); format: functional
[3] = Therapeutic index, ratio of IC50 for human BJ cells to IC50 for human CCRF-CEM cells; format: cell-based; settings: BJ cells versus CCRF-CEM cells, read-out: Ratio IC50
[4] = Cell cycle arrest in human CCRF-CEM cells assessed as accumulation at G2/M phase at 23 uM after 24 hrs by propidium iodide staining-based flow cytometric method (reference value: 13.28%); format: functional
[5] = Cytotoxicity against human CCRF-CEM cells after 72 hrs by MTS assay; format: functional, cell-based; summary of the method: as §1
[6] = Cytotoxicity against p53 deficient human HCT116 cells after 72 hrs by MTS assay; format: functional, cell-based; settings: HCT-116, 72 h; summary of the method: as §1
[7] = test system: CCRF-CEM; experiment: Inhibition of DNA synthesis in human CCRF-CEM cells assessed as decrease in BrdU incorporation by measuring synthesized DNA levels at 23 uM after 24 hrs by propidium iodide staining-based flow cytometric method (reference value: 56.37%); format: functional; set-up: scale not given: the % may be the effect or the level left
Summary of the method: (§2)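 CCRF-CEM cells were cultured and treated as for cell cycle analysis, then pulse-labeled with 10 µM BrDU for 30 min before harvest. Cells were ethanol-fixed, DNA-denatured in 2 M HCl for 30 min at room temperature, and neutralized with 0.1 M borax. Staining used anti-BrDU, then anti-mouse-FITC, then PI (0.1 mg/mL) with RNase A (0.5 mg/mL) for 1 h. Read-out was 488 nm flow cytometry.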

[8] = Cell cycle arrest in human CCRF-CEM cells assessed as accumulation at sub G1 phase at 23 uM after 24 hrs by propidium iodide staining-based flow cytometric method (reference value: 1.8%); format: functional
[9] = test system: CCRF-CEM; experiment: Inhibition of RNA synthesis in human CCRF-CEM cells assessed as decrease in BrU incorporation by measuring synthesized RNA levels at 23 uM after 24 hrs by propidium iodide staining-based flow cytometric method (reference value: 43.37%); format: functional; set-up: scale not given: the % may be the effect or the level left
[10] = Cell cycle arrest in human CCRF-CEM cells assessed as accumulation at G0/G1 phase at 23 uM after 24 hrs by propidium iodide staining-based flow cytometric method (reference value: 36.41%); format: functional
[11] = Cytotoxicity against human U2OS cells after 72 hrs by MTS assay; format: functional, cell-based; summary of the method: as §1
[12] = test system: CCRF-CEM; experiment: Mitotic arrest in human CCRF-CEM cells assessed as phosphorylation of histone-3 at Ser10 at 23 uM after 24 hrs by flow cytometric method (reference value: 1.66%)
[13] = Therapeutic index, ratio of IC50 for human MRC5 cells to IC50 for human CCRF-CEM cells; format: cell-based; settings: MRC5 cells versus CCRF-CEM cells, read-out: Ratio IC50
[14] = Cell cycle arrest in human CCRF-CEM cells assessed as accumulation at S phase at 4.6 uM after 24 hrs by propidium iodide staining-based flow cytometric method (reference value: 50.33%); format: functional
[15] = Cell cycle arrest in human CCRF-CEM cells assessed as accumulation at sub G1 phase at 4.6 uM after 24 hrs by propidium iodide staining-based flow cytometric method (reference value: 1.8%); format: functional
[16] = Cell cycle arrest in human CCRF-CEM cells assessed as accumulation at G0/G1 phase at 4.6 uM after 24 hrs by propidium iodide staining-based flow cytometric method (reference value: 36.41%); format: functional
[17] = test system: CCRF-CEM; experiment: Inhibition of DNA synthesis in human CCRF-CEM cells assessed as decrease in BrdU incorporation by measuring synthesized DNA levels at 4.6 uM after 24 hrs by propidium iodide staining-based flow cytometric method (reference value: 56.37%); format: functional; set-up: scale not given: the % may be the effect or the level left; summary of the method: as §2
[18] = Cytotoxicity against human A549 cells after 72 hrs by MTS assay; format: functional, cell-based; settings: A549, 72 h; summary of the method: as §1
[19] = test system: CCRF-CEM; experiment: Mitotic arrest in human CCRF-CEM cells assessed as phosphorylation of histone-3 at Ser10 at 4.6 uM after 24 hrs by flow cytometric method (reference value: 1.66%); format: functional
[20] = Cytotoxicity against human HCT116 cells after 72 hrs by MTS assay; format: functional, cell-based; settings: HCT-116, 72 h; summary of the method: as §1
[21] = Cell cycle arrest in human CCRF-CEM cells assessed as accumulation at G2/M phase at 4.6 uM after 24 hrs by propidium iodide staining-based flow cytometric method (reference value: 13.28%); format: functional
[22] = Cytotoxicity against human BJ cells after 72 hrs by MTS assay; format: toxicity, cell-based; summary of the method: as §1
[23] = Cytotoxicity against human CEM/DNR cells after 72 hrs by MTS assay; format: functional, cell-based; summary of the method: as §1
[24] = Cytotoxicity against human K562-TAX cells after 72 hrs by MTS assay; format: functional, cell-based; summary of the method: as §1
[25] = test system: CCRF-CEM; experiment: Inhibition of RNA synthesis in human CCRF-CEM cells assessed as decrease in BrU incorporation by measuring synthesized RNA levels at 4.6 uM after 24 hrs by propidium iodide staining-based flow cytometric method (reference value: 43.37%); format: functional; set-up: scale not given: the % may be the effect or the level left
[26] = Cytotoxicity against human MRC5 cells after 72 hrs by MTS assay; format: toxicity, cell-based; summary of the method: as §1

`CC1(C)CC[C@]23CC[C@]4(C)[C@H](CC[C@@H]5[C@@]6(C)CC(N)[C@H](O)C(C)(C)[C@@H]6CC[C@]54C)[C@H]2[C@H]1OC3` (stereo partly specified) gave an IC50 [1] of 4.5 µM, an Activity [2] of 54.9% and a selectivity ratio [3] of 1.4. For the same molecule, the Activity [4] was 16.2%, the IC50 [5] was 4.6 to 5 µM and the IC50 [6] was 4.8 µM. The Activity [7] was 1.88%, the Activity [8] was 7.1% and the Activity [9] was 2.23%. It also gave an Activity [10] of 28.9%, an IC50 [11] of 6.2 µM and an Activity [12] of 0.49%. It also gave a selectivity ratio [13] of 1.4, an Activity [14] of 47.8% and an Activity [15] of 2.79%. The Activity [16] was 40.7%, the Activity [17] was 53.53% and the IC50 [18] was 6.2 µM. The Activity [19] was 1.44%, the IC50 [20] was 4.9 µM and the Activity [21] was 11.5%. For the same molecule, the IC50 at 72 h [22] was 7.1 µM, the IC50 [23] was 5.9 µM and the IC50 [24] was 3.9 µM. For the same molecule, the Activity [25] was 42.98% and the IC50 at 72 h [26] was 6.3 µM.
